According to PMC10438863 (Journal of Enzyme Inhibition and Medicinal Chemistry, 2023):

Key:
[1] = test system: K562 cell line; experiment: CCK-8 antiproliferative assay, K562; assay type: cell-based; details: for inhibition at 0.1 µM / inhibition at 1 µM / IC50: Homo sapiens, K562, 72 h; for inhibition at 0.1 µM / inhibition at 1 µM: read-out: Inhibition rate (%); for IC50: read-out: IC50 (µM) K562; for fold decrease in antiproliferative activities of K562 cell lines: relative to 12d
Procedure, shortened: (§1)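 Cells were grown in RPMI-1640 with 10% FBS at 37 °C in 5% CO2. About 3.5 × 10^3 cells/well were seeded, grown 24 h, then given test compound at several concentrations for 72 h in triplicate wells. CCK-8 was added for 2–3 h and OD read at 450 nm to give inhibition rate or IC50. K562 screen: mean of ≥2 independent experiments. Five-line panel: mean ± SD of three.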

[2] = test system: H22; experiment: CCK-8 antiproliferative assay, H22; assay type: cell-based, mouse; details: Mus musculus, H22, 72 h, read-out: IC50 (µM) H22
Procedure, shortened: as §1

[3] = test system: normal cell line HFL-1; experiment: CCK-8 assay, normal cell line HFL-1; assay type: cell-based; details: Homo sapiens, HFL1, 72 h, read-out: IC50 (µM) HFL-1
Procedure, shortened: as §1

[4] = test system: Hela; experiment: CCK-8 antiproliferative assay, Hela; assay type: cell-based; details: Homo sapiens, HeLa, 72 h, read-out: IC50 (µM) Hela
Procedure, shortened: as §1

[5] = test system: A549; experiment: CCK-8 antiproliferative assay, A549; assay type: cell-based; details: Homo sapiens, A549, 72 h, read-out: IC50 (µM) A549
Procedure, shortened: as §1

[6] = test system: colchicine binding site on tubulin; experiment: [3H]-colchicine competition scintillation proximity assay; details: tubulin 1 µM, [3H]-colchicine 5 µM
Procedure, shortened: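 Competition scintillation proximity assay. Test compound was added to buffer (80 mM PIPES pH 6.8, 1 mM EGTA, 1 mM MgCl2, 10% glycerol, 1 mM GTP) containing tubulin 1 µM, then [3H]-colchicine 5 µM. After 2 h incubation, streptavidin-labelled SPA beads were added and radioactivity counted. Percent inhibition of colchicine binding was reported as mean ± SD of three independent experiments.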

[7] = test system: H22 allograft; experiment: H22 allograft mice model, in vivo antitumor effect; details: 20 mg/kg i.v. once a day, three weeks, by tumour weight
Procedure, shortened: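 H22 cells in log phase (1 × 10^7 cells/mL, 0.1 ml) were injected s.c. into the right flank. Tumour size and body weight were recorded every two days. Mice were sacrificed at about 21 days. TGI (%) = (1 − Wt/Wc) × 100, using mean tumour weights.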

| Structure (SMILES) | inhibition at 0.1 µM [1] [%] | inhibition at 1 µM [1] [%] | further results |
| --- | --- | --- | --- |
| COc1cc2c(c(OC)c1OC)CC(Cc1ccc(N(C)C)cc1)C2 (stereo not drawn) [Compound 12o, N,N-dimethyl-4-((4,5,6-trimethoxy-2,3-dihydro-1H-inden-2-yl)methyl)aniline] | 5.65 | 6.97 | – |
| COc1cc2c(c(OC)c1OC)CC(Cc1ccc3[nH]ccc3c1)C2 (stereo not drawn) [Compound 12t, 5-((4,5,6-trimethoxy-2,3-dihydro-1H-inden-2-yl)methyl)-1H-indole] | 50.4 | 88.6 | IC50 [2]: 0.254 ± 0.02 µM; IC50 [3]: 0.552 ± 0.075 µM; IC50 [4]: 0.284 ± 0.014 µM; IC50 [1]: 0.176 ± 0.024 µM; IC50 [5]: 0.277 ± 0.029 µM |
| COc1cc2c(c(OC)c1OC)CC(Cc1ccc(N)c(C)c1)C2 (stereo not drawn) [Compound 12h, 2-methyl-4-((4,5,6-trimethoxy-2,3-dihydro-1H-inden-2-yl)methyl)aniline] | 2.25 | 79.8 | – |
| COc1cc2c(c(OC)c1OC)CC(Cc1ccccc1)C2 (stereo not drawn) [Compound 12l, 2-benzyl-4,5,6-trimethoxy-2,3-dihydro-1H-indene] | 1.03 | 7.29 | – |
| COc1ccc(CC2Cc3cc(OC)c(OC)c(OC)c3C2)cc1OC (stereo not drawn) [Compound 12b, 2–(3,4-dimethoxybenzyl)-4,5,6-trimethoxy-2,3-dihydro-1H-indene] | 5.8 | 15.2 | – |
| COc1ccc(CC2Cc3cc(OC)c(OC)c(OC)c3C2)cc1F (stereo not drawn) [Compound 12e, 2–(3-fluoro-4-methoxybenzyl)-4,5,6-trimethoxy-2,3-dihydro-1H-indene] | 10.2 | 67 | – |
| COc1ccc(/C=C\c2cc(OC)c(OC)c(OC)c2)cc1O [CA-4, Combretastatin A-4, reference compound] | 88.3 | 92 | IC50 [2]: 0.01 ± 0.002 µM; Inhibition (%) of colchicine binding ([6]; compound 1 µM): 78.55 ± 1.85%; Inhibition (%) of colchicine binding ([6]; compound 5 µM): 87.35 ± 1.37%; IC50 [3]: 0.139 ± 0.017 µM; IC50 [4]: 0.026 ± 0.006 µM; tumour growth inhibition (TGI) value [7]: 59.19%; IC50 [1]: 0.004 ± 0.001 µM; IC50 [5]: 0.032 ± 0.005 µM |
| COc1cc2c(c(OC)c1OC)CC(Cc1ccc(N)cc1)C2 (stereo not drawn) [Compound 12n, 4-((4,5,6-trimethoxy-2,3-dihydro-1H-inden-2-yl)methyl)aniline] | 5.81 | 78.8 | – |
| COc1cc2c(c(OC)c1OC)CC(Cc1cccc3[nH]ccc13)C2 (stereo not drawn) [Compound 12s, 4-((4,5,6-trimethoxy-2,3-dihydro-1H-inden-2-yl)methyl)-1H-indole] | 9.67 | 67.1 | – |
| COc1ccc(CC2Cc3cc(OC)c(OC)c(OC)c3C2)cc1 (stereo not drawn) [Compound 12a, 4,5,6-trimethoxy-2–(4-methoxybenzyl)-2,3-dihydro-1H-indene] | 5.71 | 72.4 | – |
| COc1ccc(CC2Cc3cc(OC)c(OC)cc3C2)cc1O [Compound 15a, 5-((5,6-dimethoxy-2,3-dihydro-1H-inden-2-yl)methyl)-2-methoxyphenol] | 45.6 | 81.5 | IC50 [2]: 0.307 ± 0.015 µM; IC50 [3]: 5 ± 0.306 µM; IC50 [4]: 0.317 ± 0.027 µM; IC50 [1]: 0.192 ± 0.013 µM; fold decrease in antiproliferative activities of K562 cell lines [1]: about 7 fold; IC50 [5]: 0.753 ± 0.04 µM |
| COc1cc2c(c(OC)c1OC)CC(Cc1ccc(C)c(C)c1)C2 (stereo not drawn) [Compound 12i, 2–(3,4-dimethylbenzyl)-4,5,6-trimethoxy-2,3-dihydro-1H-indene] | 3 | 66 | – |
| COc1cc2c(c(OC)c1OC)CC(Cc1ccc3c(c1)CCO3)C2 (stereo not drawn) [Compound 12q, 5-((4,5,6-trimethoxy-2,3-dihydro-1H-inden-2-yl)methyl)-2,3-dihydrobenzofuran] | 83.6 | 91.9 | IC50 [2]: 0.104 ± 0.004 µM; IC50 [3]: 0.398 ± 0.023 µM; IC50 [4]: 0.183 ± 0.009 µM; IC50 [1]: 0.079 ± 0.009 µM; IC50 [5]: 0.22 ± 0.015 µM |
| COc1cc2c(c(OC)c1OC)CC(Cc1ccc(O)cc1)C2 (stereo not drawn) [Compound 12m, 4-((4,5,6-trimethoxy-2,3-dihydro-1H-inden-2-yl)methyl)phenol] | 2.9 | 16.4 | – |
| COc1cc2c(c(OC)c1OC)CC(Cc1cccc3c1ccn3C)C2 (stereo not drawn) [Compound 12v, 1-methyl-4-((4,5,6-trimethoxy-2,3-dihydro-1H-inden-2-yl)methyl)-1H-indole] | 5.02 | 28.5 | – |
| COc1ccc(CC2Cc3c(cc(OC)c(OC)c3OC)O2)cc1O (stereo not drawn) [Compound 15c, 2-methoxy-5-((4,5,6-trimethoxy-2,3-dihydrobenzofuran-2-yl)methyl)phenol] | 52.1 | 87.5 | IC50 [2]: 0.114 ± 0.023 µM; IC50 [3]: 3.58 ± 0.548 µM; IC50 [4]: 0.309 ± 0.032 µM; IC50 [1]: 0.1 ± 0.007 µM; IC50 [5]: 0.341 ± 0.064 µM |
| COc1cc(CC2Cc3cc(OC)c(OC)c(OC)c3C2)cc(OC)c1OC (stereo not drawn) [Compound 12c, 4,5,6-trimethoxy-2–(3,4,5-trimethoxybenzyl)-2,3-dihydro-1H-indene] | 6.96 | 9.48 | – |
| COc1ccc(CC2Cc3cc(OC)c(OC)c(OC)c3C2)cc1N (stereo not drawn) [Compound 12j, 2-methoxy-5-((4,5,6-trimethoxy-2,3-dihydro-1H-inden-2-yl)methyl)aniline] | 68.7 | 86.6 | IC50 [2]: 0.093 ± 0.005 µM; IC50 [3]: 0.59 ± 0.062 µM; IC50 [4]: 0.136 ± 0.011 µM; IC50 [1]: 0.068 ± 0.006 µM; IC50 [5]: 0.212 ± 0.013 µM |
| COc1cc2c(c(OC)c1OC)CC(Cc1ccc3cc[nH]c3c1)C2 (stereo not drawn) [Compound 12u, 6-((4,5,6-trimethoxy-2,3-dihydro-1H-inden-2-yl)methyl)-1H-indole] | 10.8 | 83.9 | – |
| COc1cc2c(c(OC)c1OC)CC(Cc1ccc3c(ccn3C)c1)C2 (stereo not drawn) [Compound 12w, 1-methyl-5-((4,5,6-trimethoxy-2,3-dihydro-1H-inden-2-yl)methyl)-1H-indole] | 10 | 85.8 | – |
| COc1cc2c(c(OC)c1OC)CC(Cc1ccc(C)c(F)c1)C2 (stereo not drawn) [Compound 12f, 2–(3-fluoro-4-methylbenzyl)-4,5,6-trimethoxy-2,3-dihydro-1H-indene] | 6.65 | 72 | – |
| COc1ccc(CC2Cc3cc(OC)c(OC)c(OC)c3C2)cn1 (stereo not drawn) [Compound 12k, 2-methoxy-5-((4,5,6-trimethoxy-2,3-dihydro-1H-inden-2-yl)methyl)pyridine] | 4.12 | 13.9 | – |
| COc1cc2c(c(OC)c1OC)CC(Cc1ccc(C(F)(F)F)cc1)C2 (stereo not drawn) [Compound 12p, 4,5,6-trimethoxy-2–(4-(trifluoromethyl)benzyl)-2,3-dihydro-1H-indene] | 12.6 | 15.4 | – |
| COc1ccc(CC2Cc3cc(OC)c(OC)c(OC)c3C2=O)cc1O (stereo not drawn) [Compound 15d, 2–(3-hydroxy-4-methoxybenzyl)-5,6,7-trimethoxy-2,3-dihydro-1H-inden-1-one] | 39 | 63 | IC50 [2]: 1.13 ± 0.058 µM; IC50 [3]: 6.96 ± 0.843 µM; IC50 [4]: 3.41 ± 0.186 µM; IC50 [1]: 0.774 ± 0.051 µM; IC50 [5]: 2.95 ± 0.154 µM |
| COc1cc2c(c(OC)c1OC)CC(Cc1ccc3ccn(C)c3c1)C2 (stereo not drawn) [Compound 12x, 1-methyl-6-((4,5,6-trimethoxy-2,3-dihydro-1H-inden-2-yl)methyl)-1H-indole] | 12.5 | 74.9 | – |
| COc1cc2c(c(OC)c1OC)CC(Cc1ccc(F)c(F)c1)C2 (stereo not drawn) [Compound 12g, 2–(3,4-difluorobenzyl)-4,5,6-trimethoxy-2,3-dihydro-1H-indene] | 4.71 | 7.74 | – |
| COc1ccc(CC2Cc3cc(O)c(OC)cc3C2)cc1O (stereo not drawn) [Compound 15b, 2–(3-hydroxy-4-methoxybenzyl)-6-methoxy-2,3-dihydro-1H-inden-5-ol] | 31.4 | 89.2 | IC50 [2]: 0.575 ± 0.041 µM; IC50 [3]: 11.3 ± 1.4 µM; IC50 [4]: 3.17 ± 0.108 µM; IC50 [1]: 0.425 ± 0.027 µM; fold decrease in antiproliferative activities of K562 cell lines [1]: ~15 fold; IC50 [5]: 2.01 ± 0.117 µM |
